Data: ChEMBL document CHEMBL1641583, “Design, synthesis, and biological evaluation of N-acetyl-S-(p-chlorophenylcarbamoyl)cysteine and its analogs as a novel class of anticancer agents” (Bioorg Med Chem, 2011)
pIC50: −log10 of the molar value. Values after ≈ are worked out from the molar mass of the structure shown. Active and inactive are the calls of the source. The rule behind the calls is not given here.

What was measured:
[1] = Cytotoxicity against human GC3/C1 cells after 6 days by MTT assay; type: functional, cell-based; conditions: GC3/C1, 144 h
OVCAR-3 [2] = test: Cytotoxicity against human OVCAR3 cells after 6 days by MTT assay; type: functional, cell-based; conditions: OVCAR-3, 144 h
UACC-62 [3] = test: Cytotoxicity against human UACC62 cells after 6 days by MTT assay; type: functional, cell-based; conditions: UACC-62, 144 h
SK-MEL-2 [4] = test: Cytotoxicity against human SK-MEL-2 cells after 6 days by MTT assay; type: functional, cell-based; conditions: SK-MEL-2, 144 h
UACC-62 [5] = test: Cytotoxicity against human UACC62 cells after 1 to 3 days by MTT assay; type: functional, cell-based
[6] = Solubility of the compound in 0.1 M phosphate buffer at pH 7.4; type: physicochemical
How it was run: (§1)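 Solubility measured in ethyl acetate and in 0.1 M phosphate buffer pH 7.4; reported in mg/mL.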

UACC-62 [7] = test: Ratio of compound IC50 to dacarbazine IC50 for human UACC62 cells; type: functional
OVCAR-3 [8] = test: Cytotoxicity against human OVCAR3 cells after 1 to 3 days by MTT assay; type: functional, cell-based
SK-MEL-2 [9] = test: Ratio of compound IC50 to dacarbazine IC50 for human SK-MEL-2 cells; type: functional
SK-MEL-2 [10] = test: Cytotoxicity against human SK-MEL-2 cells after 1 to 3 days by MTT assay; type: functional, cell-based
[11] = Solubility of the compound in ethyl acetate; type: physicochemical; how it was run: as §1
A-431 = test: Cytotoxicity against human A431 cells after 6 days by MTT assay; type: functional, cell-based
UACC-62 [12] = test: Cell cycle arrest in human UACC62 cells assessed as DNA accumulation at 0.01 to 1 uM after 6 days using propidium iodide staining by flow cytometry; type: functional, cell-based
How it was run: (§2)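 Cells seeded in 75 cm² flasks (GC3/c1 0.3 million, UACC-62 0.14 million) in RPMI 1640/10% FBS, exposed 6 days; adherent cells only trypsinized, PBS-washed, 1 million fixed in 70% ethanol at 4 °C, RNase A 30 min 37 °C, propidium iodide 30 min dark at room temperature; DNA content by flow cytometry; mean ± SD, three independent experiments.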

UACC-62 [13] = test: Induction of apoptosis in human UACC62 cells assessed as translocation of phosphatidylserine from inner layer to outer layer of cell membrane at > 1 uM after 6 days using annexin V staining by flow cytometry; type: functional, cell-based
UACC-62 [14] = test: Induction of apoptosis in human UACC62 cells assessed as translocation of phosphatidylserine from inner layer to outer layer of cell membrane after 6 days using annexin V staining by flow cytometry; type: functional, cell-based
How it was run: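 UACC-62 plated and dosed in 96-well format as for cytotoxicity, 6 days; adherent plus floating cells trypsinized, PBS-washed, 1×10^6 cells/mL in annexin-binding buffer; ~1×10^5 cells stained with Alexa Fluor 488 annexin V and PI 15 min dark, room temperature; early plus late apoptotic fractions summed by flow cytometry; mean ± SD, three experiments.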

UO-31 = test: Cytotoxicity against human UO31 cells after 6 days by MTT assay; type: functional, cell-based
[15] = Cytotoxicity against african green monkey CV1 cells after 6 days by MTT assay; type: cell-based; conditions: Chlorocebus aethiops, CV-1, 144 h
NCI-H226 = test: Cytotoxicity against human NCI-H226 cells after 6 days by MTT assay; type: functional, cell-based
[16] = Cell cycle arrest in human GC3/C1 cells assessed as DNA accumulation at 0.01 to 1 uM after 6 days using propidium iodide staining by flow cytometry; type: functional, cell-based; how it was run: as §2
PC-3 = test: Cytotoxicity against human PC3 cells after 6 days by MTT assay; type: functional, cell-based

For CC(=O)N[C@@H](CSC(=O)Nc1ccc(I)cc1)C(=O)O, the pIC50 [1] was less than 3.70, the pIC50 (OVCAR-3 [2]) was less than 3.70 and the pIC50 (UACC-62 [3]) was 4.34.

In the case of COc1ccc(OC)c(NC(=O)SC[C@H](NC(C)=O)C(=O)O)c1, the pIC50 [1] was less than 3.70, the pIC50 (OVCAR-3 [2]) was less than 3.70 and the pIC50 (UACC-62 [3]) was less than 3.70.

Work on CC(=O)N[C@@H](CSC(=O)Nc1ccc([N+](=O)[O-])cc1Cl)C(=O)O yielded a pIC50 [1] of less than 3.70, a pIC50 (OVCAR-3 [2]) of less than 3.70 and a pIC50 (UACC-62 [3]) of less than 3.70.

With CC(=O)N[C@@H](CSC(=O)Nc1cc(Cl)cc(Cl)c1)C(=O)O the pIC50 [1] was less than 3.70, the pIC50 (OVCAR-3 [2]) was less than 3.70 and the pIC50 (UACC-62 [3]) was less than 3.70.

With COc1ccc(NC(=O)SC[C@H](NC(C)=O)C(=O)O)cc1 the pIC50 [1] was less than 3.70, the pIC50 (OVCAR-3 [2]) was less than 3.70 and the pIC50 (UACC-62 [3]) was 4.12.

For CN(C)/N=N/c1[nH]cnc1C(N)=O [DACARBAZINE], the pIC50 [1] was 5.12, the pIC50 (OVCAR-3 [2]) was 4.75 and the pIC50 (UACC-62 [3]) was 4.93. The pIC50 (SK-MEL-2 [4]) was 3.92.

Compound CC(=O)N[C@@H](CSC(=O)Nc1ccc(C(F)(F)F)cc1[N+](=O)[O-])C(=O)O has a pIC50 [1] of less than 3.70, a pIC50 (OVCAR-3 [2]) of less than 3.70 and a pIC50 (UACC-62 [3]) of less than 3.70.

With CC(=O)N[C@@H](CSC(=O)Nc1ccc(F)cc1)C(=O)O the Activity (UACC-62 [5]) was “inactive”, the solubility [6] was 26 mg/mL (≈ 86.6 mM) and the pIC50 [1] was 3.94. The “Ratio IC50” value (UACC-62 [7]) was 328, the Activity (OVCAR-3 [8]) was “inactive” and the pIC50 (OVCAR-3 [2]) was less than 3.70. For the same compound, the “Ratio IC50” value (SK-MEL-2 [9]) was 279, the Activity (SK-MEL-2 [10]) was “inactive” and the pIC50 (UACC-62 [3]) was 7.44. It also gave a pIC50 (SK-MEL-2 [4]) of 6.37 and a solubility [11] of 388 mg/mL (≈ 1290 mM).

Work on CC(=O)N[C@@H](CSC(=O)Nc1ccccc1F)C(=O)O yielded a pIC50 [1] of less than 3.70, a pIC50 (OVCAR-3 [2]) of less than 3.70 and a pIC50 (UACC-62 [3]) of less than 3.70.

In the case of CC(=O)N[C@@H](CSC(=O)Nc1ccc(Cl)cc1)C(=O)O, the Activity (A-431) was “inactive”, the Activity (UACC-62 [5]) was “inactive” and the Activity (UACC-62 [12]) was “inactive”. The solubility [6] was 26 mg/mL (≈ 82.1 mM), the Activity (UACC-62 [13]) was “inactive” and the pIC50 [1] was 5.09. The Activity (UACC-62 [14]) was “Dose-dependent effect”, the Activity (UO-31) was “inactive” and the “Ratio IC50” value (UACC-62 [7]) was 490. The pIC50 [15] was 3.28, the Activity (OVCAR-3 [8]) was “inactive” and the pIC50 (OVCAR-3 [2]) was less than 3.70. For the same compound, the Activity (NCI-H226) was “inactive”, the “Ratio IC50” value (SK-MEL-2 [9]) was 16000 and the Activity [16] was “inactive”. For the same compound, the Activity (PC-3) was “inactive”, the Activity (SK-MEL-2 [10]) was “inactive” and the pIC50 (UACC-62 [3]) was 7.62. For the same compound, the pIC50 (SK-MEL-2 [4]) was 8.10 and the solubility [11] was 721 mg/mL (≈ 2280 mM).

Work on CC(=O)N[C@@H](CSC(=O)Nc1cccc2ccccc12)C(=O)O yielded a pIC50 [1] of less than 3.70, a pIC50 (OVCAR-3 [2]) of less than 3.70 and a pIC50 (UACC-62 [3]) of less than 3.70.

For CC(=O)N[C@@H](CSC(=O)Nc1ccc(Br)cc1)C(=O)O, the Activity (UACC-62 [5]) was “inactive”, the solubility [6] was 24 mg/mL (≈ 66.4 mM) and the pIC50 [1] was 4.20. The “Ratio IC50” value (UACC-62 [7]) was 37, the Activity (OVCAR-3 [8]) was “inactive” and the pIC50 (OVCAR-3 [2]) was less than 3.70. The “Ratio IC50” value (SK-MEL-2 [9]) was 1000, the Activity (SK-MEL-2 [10]) was “inactive” and the pIC50 (UACC-62 [3]) was 6.49. For the same compound, the pIC50 (SK-MEL-2 [4]) was 6.92 and the solubility [11] was 50 mg/mL (≈ 138 mM).

With CC(=O)N[C@@H](CSC(=O)Nc1cccc(Cl)c1)C(=O)O the pIC50 [1] was less than 3.70, the pIC50 (OVCAR-3 [2]) was less than 3.70 and the pIC50 (UACC-62 [3]) was less than 3.70.

With CC(=O)N[C@@H](CSC(=O)Nc1ccccc1Cl)C(=O)O the pIC50 [1] was less than 3.70, the pIC50 (OVCAR-3 [2]) was less than 3.70 and the pIC50 (UACC-62 [3]) was less than 3.70.

Work on CC(=O)N[C@@H](CSC(=O)Nc1ccccc1)C(=O)O yielded a pIC50 [1] of 3.75, a pIC50 (OVCAR-3 [2]) of 3.81 and a pIC50 (UACC-62 [3]) of 3.90.

Compound CSc1ccccc1NC(=O)SC[C@H](NC(C)=O)C(=O)O has a pIC50 [1] of less than 3.70, a pIC50 (OVCAR-3 [2]) of less than 3.70 and a pIC50 (UACC-62 [3]) of less than 3.70.

For COc1ccccc1NC(=O)SC[C@H](NC(C)=O)C(=O)O, the pIC50 [1] was less than 3.70, the pIC50 (OVCAR-3 [2]) was less than 3.70 and the pIC50 (UACC-62 [3]) was less than 3.70.

With COc1ccccc1CNC(=O)SC[C@H](NC(C)=O)C(=O)O the pIC50 [1] was less than 3.70, the pIC50 (OVCAR-3 [2]) was less than 3.70 and the pIC50 (UACC-62 [3]) was less than 3.70.

CC(=O)N[C@@H](CSC(=O)NCc1ccc(Cl)cc1)C(=O)O gave a pIC50 [1] of less than 3.70, a pIC50 (OVCAR-3 [2]) of less than 3.70 and a pIC50 (UACC-62 [3]) of less than 3.70.
